# Screens as filed in PubChem.
# This is one part of a sample in which hits are shown more often than they occur.
# INS-1E ATP HTS: INS-1E beta cell protection from cytokine death; INS-1E cytokine-induced death, ATP luminescence, 48 h; normalised: neutral wells 0, positive control 100; protection from cytokine-induced ATP loss, % at 10 µM; 20,000 tested, 0.1% active; AID 488910;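 active means mean replicate protection from cytokine-induced ATP loss at least 50% and at least 75% of replicates each reaching 50%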
#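 Test system: INS-1E rat cells | Quantity: 8000 cells per well | Medium: Phenol-red-free RPMI with 5% fetal bovine serum | Reagent: Cytokine cocktail of IFN-γ, TNF-α and IL-1β | Doses: One compound concentration, pin transfer | Timing: 48 h co-treatment, 10 min post-lysis read | Technique: Luminescent ATP assay (CellTiter-Glo)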
# T cruzi HTS: intracellular Trypanosoma cruzi inhibition. intracellular Trypanosoma cruzi in host cells, plate reader. activity score (inhibition), % at 5.01 µM. 22,000 tested, 4.9% active. AID 651903; in the data active means activity score above about 55%;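 further: parasites and compound incubated about four days before reading; 0% = median of neutral control wells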
# A1 apoptosis 2: compounds inhibiting A1, read as caspase activation | MEF A1-2A-BIM cells, caspase-Glo luminescence, 3 h; percent of clofoctol response, DMSO zero | caspase activation, % (no concentration beside the values) | 24,000 tested, under 10 active; in the data active means caspase activation above about 5.9%
#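 Test system – A1-2A-BIM-expressing MEF cells · Input – 2500 cells/well · Medium – RPMI-1640 growth medium with 10% FBS · Compound dosing – 50 nL pinned compound · Timing – 3 h compound exposure at 37 °C · Technique – Caspase-Glo luminescence (DEVD substrate) · Evaluation – Caspase-3/7 activity from luminescence increase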
# * hit, by the source's call; u = inconclusive; x = not tested or not shown.
SMILES,INS-1E ATP HTS,T cruzi HTS,A1 apoptosis 2
C[C@@H]1CN([C@H](C)CO)C(=O)c2cccc(NC(=O)C3CCCCC3)c2O[C@H]1CN(C)Cc1ccc(Cl)c(Cl)c1,-17,60*,0
CCOc1cc(/C=N/NC(=O)c2ccccn2)ccc1O,3,-5,-1
C[C@H]1CN([C@@H](C)CO)C(=O)Cc2cc(NS(=O)(=O)c3ccc(Cl)cc3)ccc2O[C@H]1CN(C)S(=O)(=O)c1ccc(Cl)cc1,-4,-1,-1
COC(=O)CCCCCCC(=O)N/N=C/C1=CCCCC1,-1,0,0
COc1ccc(CN(C)C[C@H]2Oc3ccc(NC(=O)C4CCCCC4)cc3CC(=O)N([C@@H](C)CO)C[C@@H]2C)cc1,-1,64*,x
CC(C)=CCC[C@@H](C)C/C=N/NC(=O)c1ccccn1,-1,4,-1
COc1cc(/C=N/NC(=O)c2cccc(C(=O)NO)c2)c(Br)cc1O,2,-12,2
COc1ccc(CN(C)C[C@H]2Oc3ccc(NC(=O)Nc4ccc(C(F)(F)F)cc4)cc3CC(=O)N([C@@H](C)CO)C[C@H]2C)cc1,-26,68*,1
C[C@@H]1CN([C@H](C)CO)C(=O)c2cc(NC(=O)Nc3ccc(F)cc3)ccc2O[C@@H](C)CCCCO[C@@H]1CN(C)Cc1ccc(C(F)(F)F)cc1,x,x,-1
C[C@H](CO)N1C[C@H](C)[C@H](CN(C)Cc2ccc(C(F)(F)F)cc2)Oc2ccc(NS(=O)(=O)c3ccc(F)cc3)cc2C1=O,-5,-7,1
C[C@@H]1CN([C@H](C)CO)C(=O)c2cccc(NC(=O)Nc3cccc4ccccc34)c2O[C@@H]1CN(C)Cc1ccc(Cl)c(Cl)c1,-19,12,0
Cc1ccc(S(=O)(=O)Nc2ccc3c(c2)C(=O)N([C@@H](C)CO)C[C@H](C)[C@@H](CN(C)C(=O)Nc2ccc(F)cc2)OCCCC[C@@H](C)O3)cc1,x,x,0
C[C@H](CO)N1C[C@H](C)[C@@H](CN(C)Cc2ccc(C(=O)Nc3ccccc3N)cc2)Oc2c(NC(=O)Nc3ccccc3)cccc2C1=O,6,61*,x
O=C(N/N=C/c1cccc(Br)c1)c1ccccc1O,-15,-14,-3
C[C@@H]1CN([C@H](C)CO)C(=O)c2cccc(NC(=O)Nc3ccc(C(F)(F)F)cc3)c2O[C@@H]1CN(C)Cc1ccc(C(F)(F)F)cc1,-37,89*,-1
COc1ccc(CN(C)C[C@@H]2Oc3ccc(NS(=O)(=O)c4ccc(OC)cc4)cc3CC(=O)N([C@H](C)CO)C[C@H]2C)cc1,-8,70*,1
CC(C)(C)OC(=O)NC/C=N/NC(=O)c1ccccn1,-2,12,-1
C[C@H](CO)N1C[C@H](C)[C@@H](CN(C)S(=O)(=O)c2ccc(Cl)cc2)Oc2c(NC(=O)Nc3ccccc3)cccc2C1=O,1,68*,0
C[C@H]1CN([C@@H](C)CO)C(=O)c2cc(NC(=O)CCCN(C)C)ccc2O[C@H]1CN(C)C(=O)Nc1ccccc1,x,x,1
COc1cc(O)cc(OC)c1/C=N/NC(=O)CCCCCCC(=O)Nc1ccccc1O,-2,-14,-2
C[C@@H]1CCCCO[C@H](CN(C)Cc2ccc3c(c2)OCO3)[C@@H](C)CN([C@H](C)CO)C(=O)c2cc(NC(=O)Nc3ccc(C(F)(F)F)cc3)ccc2O1,-42,78*,0
C[C@@H]1CCCCO[C@@H](CN(C)Cc2ccc(C(F)(F)F)cc2)[C@@H](C)CN([C@H](C)CO)C(=O)c2cc(NC(=O)Nc3ccc(F)cc3)ccc2O1,-4,79*,x
CC(=O)NCCCC[C@@H]1NC(=O)[C@@H]2C[C@H](C(=O)NCc3ccc(F)cc3)[C@H](c3cccc(OCCO)c3)N2C1=O,x,x,0
C=CCNC(=O)[C@@H]1[C@H]2C(=O)O[C@H](c3ccccc3)[C@H](c3ccccc3)N2[C@H](c2ccc(OCCO)cc2)[C@@]12C(=O)Nc1ccc(C#CCC(C(=O)OC)C(=O)OC)cc12,x,x,0
COc1ccc(NC(=O)Nc2ccc3c(c2)CC(=O)N([C@H](C)CO)C[C@@H](C)[C@H](CN(C)Cc2ccc(Cl)c(Cl)c2)O3)cc1,-29,u,x
SMILES,INS-1E ATP HTS,T cruzi HTS,A1 apoptosis 2
C[C@@H]1CN([C@@H](C)CO)C(=O)c2cccc(NC(=O)Nc3ccc4c(c3)OCO4)c2O[C@@H]1CN(C)Cc1ccc(C(=O)O)cc1,3,-17,x
Cc1ccc(S(=O)(=O)Nc2ccc3c(c2)CC(=O)N([C@@H](C)CO)C[C@@H](C)[C@@H](CN(C)Cc2ccc4c(c2)OCO4)O3)cc1,-3,27,-2
C[C@@H]1CCCCO[C@@H](CN(C)Cc2ccc(Cl)c(Cl)c2)[C@@H](C)CN([C@H](C)CO)C(=O)c2cc(NC(=O)NC3CCCCC3)ccc2O1,-16,66*,1
C[C@H]1CN([C@@H](C)CO)C(=O)Cc2cc(NC(=O)Nc3cccc4ccccc34)ccc2O[C@@H]1CN(C)CC1CCCCC1,-24,76*,-1
COc1ccc(S(=O)(=O)Nc2ccc3c(c2)CC(=O)N([C@H](C)CO)C[C@H](C)[C@H](CN(C)CC2CCCCC2)O3)cc1,-25,-4,x
C[C@@H]1CCCCO[C@H](CN(C)Cc2ccc(C(F)(F)F)cc2)[C@H](C)CN([C@@H](C)CO)C(=O)c2cc(NS(=O)(=O)c3ccc(Cl)cc3)ccc2O1,x,x,0
C[C@@H]1CN([C@@H](C)CO)C(=O)c2cccc(NC(=O)c3ccncc3)c2O[C@@H]1CN(C)Cc1ccc(C(=O)O)cc1,5,-14,0
COc1ccc(S(=O)(=O)Nc2cccc3c2O[C@H](CN(C)S(=O)(=O)c2ccc(Cl)cc2)[C@H](C)CN([C@@H](C)CO)C3=O)cc1,14,20,x
O=C1O[C@H](c2ccccc2)[C@H](c2ccccc2)N2[C@H]1[C@@H](C(=O)N1CCCCCCC1)[C@]1(C(=O)Nc3ccc(C#CC4=CCCCC4)cc31)[C@H]2c1ccc(OCCO)cc1,x,x,1
C[C@@H]1CN([C@@H](C)CO)C(=O)Cc2cc(NC(=O)Nc3ccc(F)cc3)ccc2O[C@@H]1CN(C)Cc1ccc(-c2ccccc2)cc1,-6,61*,-1
COc1ccc(S(=O)(=O)Nc2ccc3c(c2)CC(=O)N([C@@H](C)CO)C[C@@H](C)[C@H](CN(C)Cc2ccccc2)O3)cc1,x,x,-1
Cc1ccc(S(=O)(=O)Nc2ccc3c(c2)CC(=O)N([C@H](C)CO)C[C@H](C)[C@H](CN(C)Cc2ccc(-c4ccccc4)cc2)O3)cc1,-4,8,x
C[C@H]1CN([C@@H](C)CO)C(=O)Cc2cc(NC(=O)Nc3ccc4c(c3)OCO4)ccc2O[C@H]1CN(C)Cc1ccc(-c2ccccc2)cc1,-39,76*,x
Nc1cccc(COc2ccc(/C=C/C(=O)NO)cc2)c1,x,x,-1
C[C@H](CO)N1C[C@H](C)[C@H](CN(C)C(=O)Nc2cccc3ccccc23)Oc2ncc(C#Cc3ccc(C(F)(F)F)cc3)cc2C1=O,x,85*,0
C[C@H]1CN([C@@H](C)CO)C(=O)c2cccc(N(C)C)c2O[C@@H]1CN(C)Cc1ccccc1,1,-12,-1
C[C@H]1CN([C@@H](C)CO)C(=O)c2cc(NS(=O)(=O)c3cn(C)cn3)ccc2O[C@H]1CN(C)S(=O)(=O)c1cn(C)cn1,x,0,-1
C[C@@H]1CCCCO[C@H](CN(C)C(=O)Nc2cccc3ccccc23)[C@@H](C)CN([C@@H](C)CO)C(=O)c2cc(NS(=O)(=O)c3ccccc3)ccc2O1,x,x,0
